Measurements as given in ChEMBL document CHEMBL1240314, “Small-molecule inhibitor of p53 binding to mitochondria protects mice from gamma radiation” (2006).
Calls of active or inactive are those of the source. The calls are words filed in the database; no cut-off is given here.

Key:
[1] = target: Cellular tumor antigen p53 (Homo sapiens) (UniProt P04637); experiment: Binding affinity to p53 assessed as reduction in mitochondrial-bound p53 level at 25 uM
Outline: (§1)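 Cell-free reconstitution: freshly isolated HeLa or Saos-2 mitochondria (40 mg as printed) incubated 1 h at 37 °C with purified baculoviral human wild-type p53 (60 ng) plus compound in MS buffer with CaCl2; mitochondria pelleted, washed three times, p53 cosedimentation by western blot, mt-Hsp75 loading control.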

[2] = target: Cellular tumor antigen p53 (Homo sapiens) (UniProt P04637); experiment: Binding affinity to p53 assessed as reduction in mitochondrial-bound p53 level at 50 uM; outline: as §1
[3] = Antiapoptotic activity against gamma irradiation-induced apoptosis in mouse thymocyte assessed as cytosolic Cyt c concentration at 20 uM; assay type: functional, cell-based
Outline: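 Thymocytes (20 × 10^6) from 5-week-old C57Bl/6J mice irradiated with 10 Gy gamma, with or without compound ([…] as printed); cytosolic fractions isolated 5 h after irradiation and probed for cytochrome c by western blot.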

[4] = tested on: HeLa; experiment: Antiapoptotic activity against staurosporine-induced cell death in human HeLa cells assessed as cell survival at 10 uM after 24 hrs by methylene blue assay; assay type: functional, cell-based
[5] = tested on: NCI-H1299; experiment: Antiapoptotic activity against staurosporine-induced cell death in human H1299 cells assessed as cell survival at 10 uM after 24 hrs by methylene blue assay; assay type: functional, cell-based
[6] = tested on: WI-38; experiment: Antiapoptotic activity against TNF-alpha induced apoptosis in human WI38 cells assessed as cell survival at 0.1 uM to 10 uM after 24 hrs by methylene blue assay in presence of 0.5 ug/ml cycloheximidine; assay type: functional, cell-based
[7] = tested on: WI-38; experiment: Antiapoptotic activity against Fas-induced apoptosis in human WI38 cells assessed as cell survival at 0.1 uM to 10 uM after 24 hrs by methylene blue assay in presence of 1 ug/ml cycloheximidine; assay type: functional, cell-based
[8] = target: Cellular tumor antigen p53 (Homo sapiens) (UniProt P04637); experiment: Inhibition of p53-mediated apoptosis in human WI38 cells assessed as cell survival at 10 uM after 24 hrs by methylene blue assay; assay type: cell-based; conditions: WI-38
[9] = target: Cellular tumor antigen p53 (Mus musculus) (UniProt P02340); experiment: Inhibition of p53-mediated apoptosis in mouse fibroblast assessed as cell survival at 10 uM after 24 hrs by methylene blue assay
Chain of Cellular tumor antigen p53 (Mus musculus) (P02340 whole entry): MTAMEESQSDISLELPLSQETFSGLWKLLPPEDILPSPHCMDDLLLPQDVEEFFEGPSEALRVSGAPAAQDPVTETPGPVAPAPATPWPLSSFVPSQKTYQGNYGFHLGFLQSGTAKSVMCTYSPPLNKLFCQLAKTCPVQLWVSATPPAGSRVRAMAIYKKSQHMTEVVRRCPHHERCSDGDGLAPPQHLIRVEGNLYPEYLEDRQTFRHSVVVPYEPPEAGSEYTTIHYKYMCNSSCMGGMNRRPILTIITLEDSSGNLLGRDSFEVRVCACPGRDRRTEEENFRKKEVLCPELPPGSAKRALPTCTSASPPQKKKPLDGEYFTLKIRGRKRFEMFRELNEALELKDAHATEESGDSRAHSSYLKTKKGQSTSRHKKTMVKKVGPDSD

[10] = target: Cellular tumor antigen p53 (Homo sapiens) (UniProt P04637); experiment: Inhibition of p53-mediated transactivation of promoter cyclin G in human H1299 cells at 10 uM after 48 hrs by luciferase reporter assay; assay type: cell-based
[11] = target: Cellular tumor antigen p53 (Homo sapiens) (UniProt P04637); experiment: Inhibition of p53-mediated transactivation of promoter hDM2 in human H1299 cells at 10 uM after 48 hrs by lacZ reporter assay; assay type: cell-based
[12] = target: Cellular tumor antigen p53 (Homo sapiens) (UniProt P04637); experiment: Inhibition of p53-dependent transcription of bax in human MCF7 cells; assay type: cell-based
Outline: (§2)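 Northern analysis of MCF7 cells, p53 wild-type and shRNA p53-knockdown. Induction by UV 8.5 J m–2 or Dox […]. RNA isolated 18 h after treatment; 10 µg hybridised with 32P-labelled full-length cDNA probes for Bax, Noxa or Puma. 18S rRNA used as loading control.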

[13] = target: Cellular tumor antigen p53 (Homo sapiens) (UniProt P04637); experiment: Inhibition of p53-dependent transcription of noxa in human MCF7 cells; assay type: cell-based; outline: as §2
[14] = target: Cellular tumor antigen p53 (Homo sapiens) (UniProt P04637); experiment: Inhibition of p53-dependent transcription of puma in human U2OS cells; assay type: cell-based
Outline: (§3)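 Northern analysis of U2OS cells, p53 wild-type and shRNA p53-knockdown. Induction by UV 8.5 J m–2 or Dox […]. RNA isolated 18 h after treatment; 10 µg hybridised with 32P-labelled full-length cDNA probes for Bax, Noxa or Puma. 18S rRNA used as loading control.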

[15] = target: Cellular tumor antigen p53 (Homo sapiens) (UniProt P04637); experiment: Inhibition of p53-dependent transcription of puma in doxorubicin-induced human U2OS cells; assay type: cell-based; outline: as §3
[16] = target: Cellular tumor antigen p53 (Homo sapiens) (UniProt P04637); experiment: Inhibition of p53-dependent transcription of noxa in human U2OS cells; assay type: cell-based; outline: as §3
[17] = target: Cellular tumor antigen p53 (Homo sapiens) (UniProt P04637); experiment: Inhibition of p53-mediated transactivation of p21 in gamma-stimulated human SK-MEL-29 cells at 10 uM after 6 hrs
[18] = tested on: H1299; experiment: Inhibition of TNFalpha induced NF-kappaB activation in human H1299 cells; assay type: cell-based
[19] = target: Cellular tumor antigen p53 (Mus musculus) (UniProt P02340); experiment: Inhibition of p53-dependent transcription of puma in gamma-stimulated mouse thymocyte
[20] = tested on: BJ; experiment: Induction of p21 mRNA expression in 5-fluorouracil-stimulated human BJ cells; assay type: functional, cell-based
Outline: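 Wild-type and p53-deficient cell pairs stimulated with 5-FU ([…] as printed) or gamma irradiation (10 or 15 Gy); p21 mRNA quantified by real-time PCR; means ± s.d., n = 3.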

[21] = target: Cellular tumor antigen p53 (Homo sapiens) (UniProt P04637); experiment: Inhibition of p53 in gamma-stimulated human ConA cells assessed as effect on cell cycle distribution at 10 uM after 24 hrs; assay type: cell-based
Outline: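 ConA cells given 10 µM test agent, with or without 10 Gy gamma irradiation. Cell-cycle distribution measured 24 h later.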

[22] = tested on: MCF7; experiment: Induction of Puma gene expression in human MCF7 cells; assay type: functional, cell-based
Outline: (§4)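 Northern blot: 10 mg RNA (so in the source) isolated 18 h after UV (8.5 J m–2) or doxorubicin (125 mg ml–1 as printed) from MCF7 or U2OS cells and p53-knockdown (lentiviral shRNA) counterparts; hybridized with 32P-labeled full-length cDNA probes for Bax, Noxa, Puma; 18S rRNA loading control.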

[23] = tested on: MCF7; experiment: Induction of Puma gene expression in UV-induced human MCF7 cells; assay type: functional, cell-based; outline: as §4
[24] = tested on: MCF7; experiment: Induction of Noxa gene expression in human MCF7 cells; assay type: functional, cell-based; outline: as §4
[25] = tested on: MCF7; experiment: Induction of Bax gene expression in UV-induced human MCF7 cells; assay type: functional, cell-based; outline: as §4
[26] = tested on: MCF7; experiment: Induction of Bax gene expression in human MCF7 cells; assay type: functional, cell-based; outline: as §4
[27] = tested on: U2OS; experiment: Induction of Puma gene expression in human U2OS cells; assay type: functional, cell-based; outline: as §4
[28] = tested on: U2OS; experiment: Induction of Noxa gene expression in doxorubicin-induced human U2OS cells; assay type: functional, cell-based; outline: as §4
[29] = tested on: U2OS; experiment: Induction of Bax gene expression in doxorubicin-induced human U2OS cells; assay type: functional, cell-based; outline: as §4
[30] = tested on: Thymocyte; experiment: Induction of Puma gene expression in gamma-induced mouse thymocytes; assay type: functional, cell-based
[31] = target: Cellular tumor antigen p53 (Homo sapiens) (UniProt P04637); experiment: Binding affinity to p53 transfected in human Saos-2 cells harboring pLV-53 assessed as reduction of p53 protein in mitochondria at 10 uM after 48 hrs
Outline: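 Saos-2 cells infected with p53-expressing lentivirus; compound ([…] as printed) added 5 h after infection; mitochondrial and cytosolic fractions western blotted for p53 at 48 h post-infection, with mt-Hsp75 and β-actin as fraction loading controls.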

[32] = target: Cellular tumor antigen p53 (Mus musculus) (UniProt P02340); experiment: Binding affinity to p53 in gamma irradiated mouse thymocyte assessed as cytosolic p53 concentration at 10 uM after 2 hrs
[33] = target: Cellular tumor antigen p53 (Mus musculus) (UniProt P02340); experiment: Binding affinity to p53 in gamma irradiated mouse thymocyte assessed as cytosolic Bcl-2 concentration at 10 uM after 2 hrs
[34] = target: Cellular tumor antigen p53 (Mus musculus) (UniProt P02340); experiment: Binding affinity to p53 in gamma irradiated mouse thymocyte assessed as cytosolic p21 concentration at 10 uM after 2 hrs
[35] = tested on: Thymocyte; experiment: Induction of p21 mRNA expression in mouse thymocytes
[36] = tested on: Thymocyte; experiment: Induction of p21 mRNA expression in gamma-stimulated mouse thymocytes

Chain of Cellular tumor antigen p53 (Homo sapiens) (P04637 whole entry, looked up): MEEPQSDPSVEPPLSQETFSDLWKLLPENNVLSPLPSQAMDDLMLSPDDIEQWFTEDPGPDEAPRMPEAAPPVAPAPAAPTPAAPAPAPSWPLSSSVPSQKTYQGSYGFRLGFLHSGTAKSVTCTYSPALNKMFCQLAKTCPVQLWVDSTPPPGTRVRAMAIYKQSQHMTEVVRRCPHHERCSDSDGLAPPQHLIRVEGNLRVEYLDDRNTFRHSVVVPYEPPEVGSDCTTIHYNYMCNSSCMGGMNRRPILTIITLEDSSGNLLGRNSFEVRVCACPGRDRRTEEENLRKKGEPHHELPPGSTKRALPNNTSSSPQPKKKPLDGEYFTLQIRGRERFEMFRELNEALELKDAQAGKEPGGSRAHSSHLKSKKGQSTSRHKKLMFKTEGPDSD

SMILES: NS(=O)(=O)C#Cc1ccccc1
- Activity [1]: Active
- Activity [2]: Active
- Activity [3]: Active
- Activity [4]: inactive
- Activity [5]: inactive
- Activity [6]: inactive
- Activity [7]: inactive
- inhibition [8]: Active
- inhibition [9]: Active
- inhibition [10]: inactive
- inhibition [11]: inactive
- inhibition [12]: inactive
- inhibition [13]: inactive
- inhibition [14]: inactive
- inhibition [15]: inactive
- inhibition [16]: inactive
- inhibition [17]: inactive
- inhibition [18]: inactive
- inhibition [19]: inactive
- Activity [20]: inactive
- inhibition [21]: inactive
- Activity [22]: inactive
- Activity [23]: inactive
- Activity [24]: inactive
- Activity [25]: inactive
- Activity [26]: inactive
- Activity [27]: inactive
- Activity [28]: inactive
- Activity [29]: inactive
- Activity [30]: inactive
- Activity [31]: Active
- Activity [32]: inactive
- Activity [33]: inactive
- Activity [34]: inactive
- Activity [35]: inactive
- Activity [36]: inactive
